Experimental data reported in ChEMBL document CHEMBL5247575 (J Med Chem, 2018).
pKd, pKi: −log10 of the molar value.

Experiments:
Klebsiella pneumoniae [1] = experiment: Synergistic antibacterial activity against Klebsiella pneumoniae 1398/2291 producing KPC-3 assessed as meropenem MIC at 4 ug/ml by broth microdilution method; format: functional; details: dose 4 µg/ml
Summary of the method: (§1)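 Broth microdilution per CLSI guidelines, using custom frozen panels. […] Each partner drug was also tested alone. MICs were run in triplicate and the modal value is reported.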

Klebsiella pneumoniae [2] = experiment: Synergistic antibacterial activity against Klebsiella pneumoniae 776/1742 producing KPC-2 assessed as cefepime MIC at 4 ug/ml by broth microdilution method; format: functional; details: dose 4 µg/ml
Pseudomonas aeruginosa [3] = experiment: Synergistic antibacterial activity against Pseudomonas aeruginosa 776 assessed as meropenem MIC at 4 ug/ml by broth microdilution method; format: functional; details: dose 4 µg/ml
Klebsiella pneumoniae [4] = experiment: Synergistic antibacterial activity against Klebsiella pneumoniae 1108/1989 producing KPC-3 assessed as cefepime MIC at 4 ug/ml by broth microdilution method; format: functional; details: dose 4 µg/ml; summary of the method: as §1
Acinetobacter baumannii [5] = experiment: Synergistic antibacterial activity against ADC deleted Acinetobacter baumannii transfected with pWH1266 producing OXA-24/40 assessed as meropenem MIC at 4 ug/ml by broth microdilution method; format: functional; details: dose 4 µg/ml
Pseudomonas aeruginosa [6] = experiment: Synergistic antibacterial activity against Pseudomonas aeruginosa 776 assessed as cefepime MIC at 4 ug/ml by broth microdilution method; format: functional; details: dose 4 µg/ml
Klebsiella pneumoniae [7] = experiment: Synergistic antibacterial activity against Klebsiella pneumoniae 440/1360 producing KPC-2 assessed as meropenem MIC at 4 ug/ml by broth microdilution method; format: functional; details: dose 4 µg/ml; summary of the method: as §1
Acinetobacter baumannii [8] = experiment: Synergistic antibacterial activity against Acinetobacter baumannii PR381 producing OXA-24/40 assessed as meropenem MIC at 4 ug/ml by broth microdilution method; format: functional; details: dose 4 µg/ml
Pseudomonas aeruginosa [9] = experiment: Synergistic antibacterial activity against Pseudomonas aeruginosa 715 assessed as cefepime MIC at 4 ug/ml by broth microdilution method; format: functional; details: dose 4 µg/ml
Klebsiella pneumoniae [10] = experiment: Synergistic antibacterial activity against Klebsiella pneumoniae NY BS producing OXA-232 assessed as cefepime MIC at 4 ug/ml by broth microdilution method; format: functional; details: dose 4 µg/ml
Acinetobacter baumannii [11] = experiment: Synergistic antibacterial activity against Acinetobacter baumannii PR420 producing OXA-23/24/40 assessed as meropenem MIC at 4 ug/ml by broth microdilution method; format: functional; details: dose 4 µg/ml
Klebsiella pneumoniae [12] = experiment: Synergistic antibacterial activity against Klebsiella pneumoniae jefferson 1773 producing OXA-181 assessed as meropenem MIC at 4 ug/ml by broth microdilution method; format: functional; details: dose 4 µg/ml
Klebsiella pneumoniae [13] = experiment: Synergistic antibacterial activity against Klebsiella pneumoniae jefferson 1773 producing OXA-181 assessed as cefepime MIC at 4 ug/ml by broth microdilution method; format: functional; details: dose 4 µg/ml
Pseudomonas aeruginosa [14] = experiment: Synergistic antibacterial activity against Pseudomonas aeruginosa 795 assessed as meropenem MIC at 4 ug/ml by broth microdilution method; format: functional; details: dose 4 µg/ml
Acinetobacter baumannii [15] = experiment: Synergistic antibacterial activity against Acinetobacter baumannii PR408 producing OXA-24/40 assessed as meropenem MIC at 4 ug/ml by broth microdilution method; format: functional; details: dose 4 µg/ml
Klebsiella pneumoniae [16] = experiment: Synergistic antibacterial activity against Klebsiella pneumoniae 729/1679 producing KPC-3 assessed as cefepime MIC at 4 ug/ml by broth microdilution method; format: functional; details: dose 4 µg/ml; summary of the method: as §1
Escherichia coli [17] = experiment: Synergistic antibacterial activity against Escherichia coli DH10B assessed as meropenem MIC at 4 ug/ml by broth microdilution method; format: functional; details: dose 4 µg/ml
Bacteria = experiment: Inhibition of bacteria ADC-7 assessed as half life using nitrocefin as substrate
Klebsiella pneumoniae [18] = experiment: Synergistic antibacterial activity against Klebsiella pneumoniae 761/1723 producing KPC-3 assessed as meropenem MIC at 4 ug/ml by broth microdilution method; format: functional; details: dose 4 µg/ml
Acinetobacter baumannii [19] = experiment: Synergistic antibacterial activity against ADC deleted Acinetobacter baumannii assessed as meropenem MIC at 4 ug/ml by broth microdilution method; format: functional; details: dose 4 µg/ml
Pseudomonas aeruginosa [20] = experiment: Synergistic antibacterial activity against Pseudomonas aeruginosa 839 assessed as meropenem MIC at 4 ug/ml by broth microdilution method; format: functional; details: dose 4 µg/ml
Pseudomonas aeruginosa [21] = experiment: Synergistic antibacterial activity against Pseudomonas aeruginosa CL232 assessed as meropenem MIC at 4 ug/ml by broth microdilution method; format: functional; details: dose 4 µg/ml
Acinetobacter baumannii [22] = experiment: Synergistic antibacterial activity against Acinetobacter baumannii PR448 producing OXA-23 assessed as meropenem MIC at 4 ug/ml by broth microdilution method; format: functional; details: dose 4 µg/ml
Klebsiella pneumoniae [23] = experiment: Synergistic antibacterial activity against Klebsiella pneumoniae 1084/1957 producing KPC-3 assessed as cefepime MIC at 4 ug/ml by broth microdilution method; format: functional; details: dose 4 µg/ml; summary of the method: as §1
Escherichia coli [24] = experiment: Antibacterial activity against Escherichia coli DH10B transfected with pBC SK (-) PDC-3 by broth microdilution method; format: functional
[25] = Binding affinity to bacteria ADC-7 assessed as dissociation constant
[26] = Inhibition of bacteria ADC-7 assessed as apparent inhibition constant using nitrocefin as substrate
Klebsiella pneumoniae [27] = experiment: Synergistic antibacterial activity against Klebsiella pneumoniae 977/1916 producing KPC-3 assessed as cefepime MIC at 8 ug/ml by broth microdilution method; format: functional; details: dose 8 µg/ml
Klebsiella pneumoniae [28] = experiment: Synergistic antibacterial activity against Klebsiella pneumoniae 660/1568 producing KPC-3 assessed as cefepime MIC at 8 ug/ml by broth microdilution method; format: functional; details: dose 8 µg/ml; summary of the method: as §1
Klebsiella pneumoniae [29] = experiment: Synergistic antibacterial activity against Klebsiella pneumoniae 776/1742 producing KPC-2 assessed as meropenem MIC at 8 ug/ml by broth microdilution method; format: functional; details: dose 8 µg/ml
Klebsiella pneumoniae [30] = experiment: Synergistic antibacterial activity against Klebsiella pneumoniae 935/1884 producing KPC-3 assessed as cefepime MIC at 8 ug/ml by broth microdilution method; format: functional; details: dose 8 µg/ml
Acinetobacter baumannii [31] = experiment: Synergistic antibacterial activity against ADC deleted Acinetobacter baumannii transfected with pWH1266 OXA-23 assessed as cefepime MIC at 8 ug/ml by broth microdilution method; format: functional; details: dose 8 µg/ml
Klebsiella pneumoniae [32] = experiment: Synergistic antibacterial activity against Klebsiella pneumoniae 1108/1989 producing KPC-3 assessed as meropenem MIC at 8 ug/ml by broth microdilution method; format: functional; details: dose 8 µg/ml; summary of the method: as §1
Klebsiella pneumoniae [33] = experiment: Synergistic antibacterial activity against Klebsiella pneumoniae CAV 1543 producing OXA-48 assessed as meropenem MIC at 8 ug/ml by broth microdilution method; format: functional; details: dose 8 µg/ml
Escherichia coli [34] = experiment: Synergistic antibacterial activity against Escherichia coli DH10B transfected with pBC SK (-) KPC-2 assessed as meropenem MIC at 8 ug/ml by broth microdilution method; format: functional; details: dose 8 µg/ml
Pseudomonas aeruginosa [35] = experiment: Synergistic antibacterial activity against Pseudomonas aeruginosa 776 assessed as meropenem MIC at 8 ug/ml by broth microdilution method; format: functional; details: dose 8 µg/ml
Klebsiella pneumoniae [36] = experiment: Synergistic antibacterial activity against Klebsiella pneumoniae 1315/2198 producing KPC-3 assessed as cefepime MIC at 8 ug/ml by broth microdilution method; format: functional; details: dose 8 µg/ml; summary of the method: as §1
Acinetobacter baumannii [37] = experiment: Synergistic antibacterial activity against Acinetobacter baumannii PR440 producing OXA-23/24/40 assessed as meropenem MIC at 8 ug/ml by broth microdilution method; format: functional; details: dose 8 µg/ml
Klebsiella pneumoniae [38] = experiment: Synergistic antibacterial activity against Klebsiella pneumoniae 901/1860 producing KPC-3 assessed as cefepime MIC at 8 ug/ml by broth microdilution method; format: functional; details: dose 8 µg/ml
Klebsiella pneumoniae [39] = experiment: Synergistic antibacterial activity against Klebsiella pneumoniae 935/1884 producing KPC-3 assessed as meropenem MIC at 8 ug/ml by broth microdilution method; format: functional; details: dose 8 µg/ml
Klebsiella pneumoniae [40] = experiment: Synergistic antibacterial activity against Klebsiella pneumoniae jefferson 1773 producing OXA-181 assessed as cefepime MIC at 8 ug/ml by broth microdilution method; format: functional; details: dose 8 µg/ml

SMILES	MIC (Klebsiella pneumoniae [1]) [µg/mL]	MIC (Klebsiella pneumoniae [2]) [µg/mL]	MIC (Klebsiella pneumoniae [4]) [µg/mL]	MIC (Acinetobacter baumannii [5]) [µg/mL]	MIC (Klebsiella pneumoniae [7]) [µg/mL]	MIC (Acinetobacter baumannii [8]) [µg/mL]	MIC (Pseudomonas aeruginosa [9]) [µg/mL]	MIC (Klebsiella pneumoniae [10]) [µg/mL]	MIC (Acinetobacter baumannii [11]) [µg/mL]	MIC (Klebsiella pneumoniae [12]) [µg/mL]	MIC (Klebsiella pneumoniae [13]) [µg/mL]	MIC (Pseudomonas aeruginosa [14]) [µg/mL]	MIC (Acinetobacter baumannii [15]) [µg/mL]	MIC (Klebsiella pneumoniae [16]) [µg/mL]	MIC (Escherichia coli [17]) [µg/mL]	T1/2 (Bacteria) [min]	MIC (Klebsiella pneumoniae [18]) [µg/mL]	MIC (Acinetobacter baumannii [19]) [µg/mL]	MIC (Pseudomonas aeruginosa [20]) [µg/mL]	MIC (Pseudomonas aeruginosa [21]) [µg/mL]	also measured
O.O=C(NC1CCNCC1)[C@@H]1CC[C@@H]2CN1C(=O)N2OS(=O)(=O)O [RELEBACTAM]	≤ 0.12	1	0.5	> 16	≤ 0.12	> 16	16	2	> 16	16	4	8	> 16	0.5	≤ 0.12	39	≤ 0.12	≤ 0.12	1	> 16	MIC (Pseudomonas aeruginosa [3]): > 16 µg/mL; MIC (Pseudomonas aeruginosa [6]): 16 µg/mL; MIC (Acinetobacter baumannii [22]): > 16 µg/mL; MIC (Klebsiella pneumoniae [23]): 0.25 µg/mL; MIC (Escherichia coli [24]): > 16 µg/mL
NC(=O)[C@@H]1CC[C@@H]2CN1C(=O)N2OS(=O)(=O)[O-].[Na+] [AVIBACTAM SODIUM]	≤ 0.12	0.5	≤ 0.12	> 16	≤ 0.12	> 16	16	0.5	> 16	1	1	16	> 16	0.25	≤ 0.12	33	≤ 0.12	≤ 0.12	1	> 16	pKd [25]: 7.05; pKi [26]: 4.72; MIC (Acinetobacter baumannii [22]): > 16 µg/mL; MIC (Klebsiella pneumoniae [23]): ≤ 0.12 µg/mL; MIC (Escherichia coli [24]): > 16 µg/mL
N#C[C@@H]1CC[C@@H]2CN1C(=O)N2OS(=O)(=O)[O-].[Na+]	≤ 0.12	1	0.25	> 16	≤ 0.12	> 16	16	0.5	16	0.25	1	16	> 16	0.5	≤ 0.12	12	≤ 0.12	≤ 0.12	1	16	MIC (Pseudomonas aeruginosa [3]): 16 µg/mL; MIC (Klebsiella pneumoniae [27]): ≤ 0.12 µg/mL; MIC (Klebsiella pneumoniae [28]): 0.25 µg/mL; MIC (Klebsiella pneumoniae [29]): 0.25 µg/mL; MIC (Klebsiella pneumoniae [30]): ≤ 0.12 µg/mL; MIC (Acinetobacter baumannii [31]): 2 µg/mL; MIC (Klebsiella pneumoniae [32]): ≤ 0.12 µg/mL; MIC (Klebsiella pneumoniae [33]): ≤ 0.12 µg/mL; MIC (Escherichia coli [34]): ≤ 0.12 µg/mL; MIC (Pseudomonas aeruginosa [35]): > 16 µg/mL; MIC (Acinetobacter baumannii [22]): 2 µg/mL; MIC (Klebsiella pneumoniae [36]): 0.25 µg/mL; MIC (Acinetobacter baumannii [37]): 2 µg/mL; MIC (Klebsiella pneumoniae [23]): ≤ 0.12 µg/mL; MIC (Klebsiella pneumoniae [38]): ≤ 0.12 µg/mL; MIC (Klebsiella pneumoniae [39]): ≤ 0.12 µg/mL; MIC (Escherichia coli [24]): > 16 µg/mL; MIC (Klebsiella pneumoniae [40]): 1 µg/mL
